From ChEMBL document CHEMBL4406794, “N-(7-Cyano-6-(4-fluoro-3-(2-(3-(trifluoromethyl)phenyl)acetamido)phenoxy)benzo[d]thiazol-2-yl)cyclopropanecarboxamide (TAK-632) Analogues as Novel Necroptosis Inhibitors by Targeting Receptor-Interacting Protein Kinase 3 (RIPK3): Synthesis, Structure-Activity Relationships, and in Vivo Efficacy” (J Med Chem, 2019)
Activity calls are given as the source filed them. No cut-off for these calls is given here.

How the values were obtained:
[1] = system: HT-29; assay: Anti-necroptotic activity in human HT-29 cells assessed as inhibition of […]/SM-164/Z-VAD-fmk-induced necroptosis measured after 16 hrs by celltiter-glo luminescent cell viability assay; conditions: HT-29, 16 h
[2] = Cytotoxicity against human HT-29 cells measured after 12 hrs by CellTiter-Glo Luminescent assay; assay type: cell-based
[3] = target: Receptor-interacting serine/threonine-protein kinase 3 (Homo sapiens, UniProt Q9Y572); assay: Binding affinity to wild-type human partial length RIPK3 (M1 to Q307 residues) expressed in bacterial expression system after 1 hr by quantitative PCR based KINOMEscan assay
Receptor-interacting serine/threonine-protein kinase 3, sequence (Q9Y572 whole entry, the tested form may be a part): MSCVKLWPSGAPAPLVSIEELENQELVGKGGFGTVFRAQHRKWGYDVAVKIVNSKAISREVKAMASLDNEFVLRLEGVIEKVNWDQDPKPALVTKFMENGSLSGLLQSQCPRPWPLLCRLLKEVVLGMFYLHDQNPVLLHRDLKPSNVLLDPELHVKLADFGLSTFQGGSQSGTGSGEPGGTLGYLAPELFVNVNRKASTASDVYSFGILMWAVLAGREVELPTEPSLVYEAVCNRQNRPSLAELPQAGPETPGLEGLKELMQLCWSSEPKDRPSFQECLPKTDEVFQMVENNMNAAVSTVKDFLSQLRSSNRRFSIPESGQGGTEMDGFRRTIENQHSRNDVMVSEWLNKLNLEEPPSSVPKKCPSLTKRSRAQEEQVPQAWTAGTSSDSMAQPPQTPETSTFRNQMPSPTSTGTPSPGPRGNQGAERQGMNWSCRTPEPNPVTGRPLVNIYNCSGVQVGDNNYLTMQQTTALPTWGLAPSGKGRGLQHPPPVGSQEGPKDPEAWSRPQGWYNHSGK
Method in brief: (§1)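 KINOMEscan competition binding. Bound kinase eluted with 0.5 μM nonbiotinylated ligand for 30 min and quantified by qPCR. Duplicates averaged.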

[4] = target: T1, Receptor-interacting serine/threonine-protein kinase 1 (Homo sapiens, UniProt Q13546); assay: Binding affinity to wild-type human partial length RIPK1 (M1 to K305 residues) expressed in bacterial expression system after 1 hr by quantitative PCR based KINOMEscan assay
T1 sequence (Q13546 whole entry): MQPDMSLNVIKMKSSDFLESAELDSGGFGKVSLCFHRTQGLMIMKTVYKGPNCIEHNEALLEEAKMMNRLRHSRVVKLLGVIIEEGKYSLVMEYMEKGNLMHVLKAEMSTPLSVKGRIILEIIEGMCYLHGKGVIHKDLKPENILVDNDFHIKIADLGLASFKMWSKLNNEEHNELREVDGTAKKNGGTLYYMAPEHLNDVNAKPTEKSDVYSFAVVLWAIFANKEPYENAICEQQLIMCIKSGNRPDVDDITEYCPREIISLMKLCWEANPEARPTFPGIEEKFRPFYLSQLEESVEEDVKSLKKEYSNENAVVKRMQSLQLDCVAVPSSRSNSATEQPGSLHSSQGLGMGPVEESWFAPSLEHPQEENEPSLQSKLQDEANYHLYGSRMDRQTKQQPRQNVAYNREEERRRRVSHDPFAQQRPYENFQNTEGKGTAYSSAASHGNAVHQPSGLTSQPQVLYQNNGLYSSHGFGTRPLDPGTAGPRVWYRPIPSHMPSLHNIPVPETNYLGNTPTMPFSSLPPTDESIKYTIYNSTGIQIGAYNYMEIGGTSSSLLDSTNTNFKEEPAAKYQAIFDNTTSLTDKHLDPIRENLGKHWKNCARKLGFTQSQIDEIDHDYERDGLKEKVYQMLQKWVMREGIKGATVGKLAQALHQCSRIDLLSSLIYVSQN
Method in brief: as §1

[5] = species on record: Homo sapiens; assay: Selectivity ratio of Kd for human partial length RIPK1 (M1 to K305 residues) expressed in bacterial expression system to Kd for wild-type human partial length RIPK3 (M1 to Q307 residues) expressed in bacterial expression system
[6] = system: Mus musculus; assay: (§2) Protection against TNFalpha/Z-VAD-fmk-induced C57BL/6J mouse model of systemic inflammatory response syndrome assessed as increase in body temperature at 5 to 50 mg/kg, po administered via gavage 2 hrs prior to Z-VAD-fmk addition for 15 mins followed by TNFalpha stimulation for 1 hr and subsequent Z-VAD-fmk addition meaured up to 50 hrs post TNFalpha stimulation by electric thermometer; assay type: functional, organism-based
Method in brief: (§3)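 Female C57BL/6 mice, fasted overnight, n=10 per group. Compound given by oral gavage at 5, 25 or 50 mg/kg 2 h before TNF. z-VAD-fmk 180 µg i.p., then 15 min later mTNF-α 400 µg/kg i.v. in endotoxin-free PBS, then a further 70 µg z-VAD-fmk i.p. 1 h later. Body temperature and survival followed, compared with vehicle by one-way ANOVA.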

[7] = system: Mus musculus; assay: as §2, with “mouse survial” for “body temperature”, “stimulation” for “stimulation by electric thermometer”; assay type: functional, organism-based
Method in brief: as §3

[8] = system: Mus musculus; assay: as §2, with “syndrome” for “syndrome assessed as increase in body temperature”, “100” for “5 to 50”, “relative to control” for “by electric thermometer”; assay type: functional
[9] = system: Mus musculus; assay: as §2, with “syndrome” for “syndrome assessed as increase in body temperature”, “25” for “5 to 50”, “relative to control” for “by electric thermometer”; assay type: functional
Method in brief: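 Overnight-fasted C57BL/6 female mice, n=10 per group. Test compound was given by oral gavage 2 h before mTNF-α. z-VAD-fmk (180 µg) was injected ip, then 15 min later mTNF-α in endotoxin-free PBS was injected iv (400 µg/kg). A second z-VAD-fmk dose (70 µg) was given ip 1 h after TNF. Body temperature and survival were followed against vehicle. One-way ANOVA was used.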

Kd [3]	Kd [4]	SMILES	EC50 [1]	CC50 at 12 h [2]	also measured
55 nM	240 nM	COc1cccc(CC(=O)Nc2cc(Oc3ccc4nc(NC(=O)C5CC5)sc4c3)ccc2F)c1	330 nM	> 50000 nM	
		N#Cc1c(Oc2ccc(F)c(NC(=O)Cc3cccc(C(F)(F)F)c3)c2)ccc2nc(NC(=O)OCc3ccccc3)sc12	> 20000 nM		
		N#Cc1c(Oc2ccc(F)c(NC(=O)Cc3cccc(F)c3)c2)ccc2nc(NC(=O)C3CC3)sc12	> 20000 nM		
280 nM	220 nM	O=C(Cc1cccc(C(F)(F)F)n1)Nc1cc(Oc2ccc3nc(NC(=O)C4CC4)sc3c2)ccc1F	320 nM	> 50000 nM	
53 nM	> 5000 nM	CC(=O)c1cccc(NC(=O)Nc2cc(Oc3ccc4nc(NC(=O)C5CC5)sc4c3)ccc2F)c1	1000 nM	> 50000 nM	Ratio [5]: > 94.3
		O=C(Nc1nc2ccc(Oc3ccc(F)c(NCc4ccc5c(c4)OCO5)c3)cc2s1)C1CC1	> 20000 nM		
		O=C(Nc1nc2ccc(Oc3ccc(F)c(NS(=O)(=O)c4cccc(C(F)(F)F)c4)c3)cc2s1)C1CC1	> 20000 nM		
81 nM	1100 nM	O=C(Cc1ccc2c(c1)OCO2)Nc1cc(Oc2ccc3nc(NC(=O)C4CC4)sc3c2)ccc1F	2320 nM	> 50000 nM	Ratio [5]: 13
120 nM	49 nM	O=C(Cc1cccc(OC(F)(F)F)c1)Nc1cc(Oc2ccc3nc(NC(=O)C4CC4)sc3c2)ccc1F	60 nM	> 50000 nM	
		O=C(Cc1ccccn1)Nc1cc(Oc2ccc3nc(NC(=O)C4CC4)sc3c2)ccc1F	8300 nM		
		CCC(=O)Nc1nc2ccc(Oc3ccc(F)c(NC(=O)Cc4cccc(C(F)(F)F)c4)c3)c(C#N)c2s1	> 20000 nM		
110 nM	770 nM	O=C(Cc1cccc([N+](=O)[O-])c1)Nc1cc(Oc2ccc3nc(NC(=O)C4CC4)sc3c2)ccc1F	610 nM	> 50000 nM	
130 nM	590 nM	O=C(Cc1ccc(F)c(C(F)(F)F)c1)Nc1cc(Oc2ccc3nc(NC(=O)C4CC4)sc3c2)ccc1F	400 nM	> 50000 nM	
33 nM	320 nM	Cc1cccc(CC(=O)Nc2cc(Oc3ccc4nc(NC(=O)C5CC5)sc4c3)ccc2F)c1	380 nM	> 50000 nM	
790 nM	510 nM	O=C(CCc1cccc(C(F)(F)F)c1)Nc1cc(Oc2ccc3nc(NC(=O)C4CC4)sc3c2)ccc1F	650 nM	> 50000 nM	
93 nM	2200 nM	Cc1cccc(NC(=O)Nc2cc(Oc3ccc4nc(NC(=O)C5CC5)sc4c3)ccc2F)c1	580 nM	> 50000 nM	Ratio [5]: 23.6
		N#Cc1c(Oc2ccc(F)c(NC(=O)Cc3cccc(C(F)(F)F)c3F)c2)ccc2nc(NC(=O)C3CC3)sc12	2030 nM		
		O=C(Nc1nc2ccc(Oc3ccc(F)c(NC(=O)C4(c5cccc(C(F)(F)F)c5)CC4)c3)cc2s1)C1CC1	> 20000 nM	> 50000 nM	

Kd [3]	Kd [4]	SMILES	EC50 [1]	CC50 at 12 h [2]	also measured
		CCCCCCCCC(=O)Nc1nc2ccc(Oc3ccc(F)c(NC(=O)Cc4cccc(C(F)(F)F)c4)c3)c(C#N)c2s1	> 20000 nM		
69 nM	3600 nM	COc1cccc(NC(=O)Nc2cc(Oc3ccc4nc(NC(=O)C5CC5)sc4c3)ccc2F)c1	1370 nM	> 50000 nM	Ratio [5]: 52.1
		O=C(Cc1ccccc1C(F)(F)F)Nc1cc(Oc2ccc3nc(NC(=O)C4CC4)sc3c2)ccc1F	11400 nM		
		O=C(Cc1cccc(C(F)(F)F)c1Cl)Nc1cc(Oc2ccc3nc(NC(=O)C4CC4)sc3c2)ccc1F	> 20000 nM		
72 nM	1200 nM	Cc1ccc(CC(=O)Nc2cc(Oc3ccc4nc(NC(=O)C5CC5)sc4c3)ccc2F)cc1C	1670 nM	> 50000 nM	
		O=C(Cc1cccc(C(F)(F)F)c1)Nc1cc(Oc2ccc3nc(NC(=O)C4CC4)sc3c2)ccc1F			Activity [6]: Active; Activity [7]: Active
		O=C(Cc1cc(C(F)(F)F)cc(C(F)(F)F)c1)Nc1cc(Oc2ccc3nc(NC(=O)C4CC4)sc3c2)ccc1F	9700 nM	> 50000 nM	
1400 nM	4800 nM	Cn1cc(CC(=O)Nc2cc(Oc3ccc4nc(NC(=O)C5CC5)sc4c3)ccc2F)c2ccccc21	3810 nM	> 50000 nM	
99 nM	510 nM	O=C(Cc1cccc(C(F)(F)F)c1F)Nc1cc(Oc2ccc3nc(NC(=O)C4CC4)sc3c2)ccc1F	490 nM	> 50000 nM	
		O=C(Cc1cccc(O)c1)Nc1cc(Oc2ccc3nc(NC(=O)C4CC4)sc3c2)ccc1F	> 20000 nM		
72 nM	> 5000 nM	CCOC(=O)c1cccc(NC(=O)Nc2cc(Oc3ccc4nc(NC(=O)C5CC5)sc4c3)ccc2F)c1	7740 nM	> 50000 nM	Ratio [5]: > 69.4
		N#Cc1c(Oc2ccc(F)c(NC(=O)c3cccc(C(F)(F)F)c3)c2)ccc2nc(NC(=O)C3CC3)sc12	> 20000 nM		
		O=C(Nc1nc2ccc(Oc3ccc(F)c(NCc4cccc(C(F)(F)F)c4)c3)cc2s1)C1CC1	> 20000 nM		
120 nM	780 nM	N#Cc1cccc(CC(=O)Nc2cc(Oc3ccc4nc(NC(=O)C5CC5)sc4c3)ccc2F)c1	1290 nM	> 50000 nM	
		N#Cc1c(Oc2ccc(F)c(NC(=O)Cc3cccc(C(F)(F)F)c3)c2)ccc2nc(NC(=O)c3ccccc3)sc12	> 20000 nM		
		N#Cc1c(Oc2ccc(F)c(NC(=O)Cc3ccc([N+](=O)[O-])cc3)c2)ccc2nc(NC(=O)C3CC3)sc12	> 20000 nM		
		N#Cc1c(Oc2ccc(F)c(NC(=O)Cc3ccccc3)c2)ccc2nc(NC(=O)C3CC3)sc12	> 20000 nM		
	480 nM	N#Cc1c(Oc2ccc(F)c(NC(=O)Cc3cccc(C(F)(F)F)c3)c2)ccc2nc(NC(=O)C3CC3)sc12		> 50000 nM	Activity [6]: Active; Activity [8]: 70%; Activity [9]: 20%; Activity [7]: Active
